From ChEMBL document CHEMBL2010771, “Studies toward novel peptidomimetic inhibitors of thioredoxin-thioredoxin reductase system” (J Med Chem, 2012)
The source made the active and inactive calls. The rule behind the calls is not given here.

Legend:
[1] = Inhibition of human recombinant Trx1/TrxR assessed as reduction in number of free thiols from reduced insulin after 30 mins by insulin reduction assay
Outline: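 At least seven compound concentrations. Incubated 30 min at 37 °C, stopped with 8 mM DTNB in 8 M guanidine HCl, A412. IC50 from four-parameter logistic fit. Triplicates, mean ± SD, n ≥ 3.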

EMT6 [2] = assay: Cytotoxicity against mouse EMT6 cells after 72 hrs by crystal violet staining; format: functional; conditions: EMT6, 72 h, read-out: LD50 (the source's name)
[3] = Cytotoxicity against mouse PancO2 cells after 72 hrs by crystal violet staining; format: functional; conditions: read-out: LD50 (the source's name)
Raji [4] = assay: Inhibition of Trx1/TrxR in human Raji cells after 4 hrs by insulin reduction assay; format: cell-based
Outline: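 Raji cells incubated with compound for 4 h, washed three times with PBS and lysed in 0.1% NP40 with protease inhibitors. Protein measured by BCA. Trx activity determined in 10 μg of total protein by kit insulin reduction with TrxR/NADPH for 20 min at 37 °C, then DTNB/guanidine stop and A412. Triplicates, n = 3, SD.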

K562 = assay: Cytotoxicity against human K562 cells after 72 hrs by MTT assay; format: functional; conditions: K562, 72 h, read-out: LD50 (the source's name)
Outline: (§1)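 Suspension cells were grown in RPMI-1640 with 10% heat-inactivated FBS and exposed to compound for 72 h with DMSO ≤1%. MTT (5 mg/mL solution) was added for 4 h, then plates were centrifuged, cells lysed in DMSO and read at A570. Viability is % of solvent controls, background-corrected; n ≥ 3.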

Mus musculus [5] = assay: Toxicity in mouse EMT6 cells allografted BALB/c mouse assessed as mortality at 40 to 80 mg/kg, ip qd for 7 days; format: organism-based; set-up: dose 40-80 mg/kg, route intraperitoneal; conditions: in vivo, 168 h
Outline: (§2)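 BALB/c mice, 8−12 weeks old, inoculated sc with 3.5 × 10^5 EMT6 cells into the depilated right thigh. Intraperitoneal dosing in DMSO began on day 7, when tumors reached a longer diameter of 5−7 mm, and was given daily. Controls received ip DMSO. Tumor volume was followed by calipers as longer × shorter²/2. Survival and body weight were monitored.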

[6] = target: T1, Thioredoxin (Homo sapiens) (UniProt P10599); assay: Binding affinity to human recombinant Trx-1 expressed in Escherichia coli by mass spectrometry analysis
T1 sequence (whole entry): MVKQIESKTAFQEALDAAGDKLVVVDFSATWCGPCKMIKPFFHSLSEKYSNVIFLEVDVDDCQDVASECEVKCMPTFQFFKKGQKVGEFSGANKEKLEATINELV

CT26 = assay: Cytotoxicity against wild type mouse CT26 cells after 72 hrs by crystal violet staining; format: functional; conditions: CT26, 72 h, read-out: LD50 (the source's name)
Mus musculus [7] = assay: Toxicity in mouse EMT6 cells allografted BALB/c mouse assessed as change in body weight at 40 to 80 mg/kg, ip qd for 7 days; format: organism-based; set-up: dose 40-80 mg/kg, route intraperitoneal; conditions: in vivo, 168 h; outline: as §2
[8] = target: T1, Thioredoxin (Homo sapiens); assay: Inhibition of thioredoxin in human HeLa cells assessed as decrease of H2O2 scavenging activity by measuring CM-H2DCFDA fluorescence at 10 uM after 4 hrs by flow cytometeric analysis; format: cell-based
Outline: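 HeLa cells treated 4 h with 10 or 20 μM compound, then trypsinized and resuspended in PBS. H2O2 added to 1 mM final for 10 min, then 1 μL of 5 mM CM-H2DCFDA for 15 min at 37 °C. Cells washed twice and 10^4 cells analyzed by flow cytometry. Triplicates, n = 3, Student's t test.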

Raji [9] = assay: Induction of Trx mRNA expression in human Raji cells at 5 to 10 uM after 4 to 24 hrs by RT-PCR analysis; format: functional, cell-based
[10] = target: T1, Thioredoxin (Homo sapiens); assay: Inhibition of human recombinant Trx-1 expressed in Escherichia coli at 2.5 to 20 uM by insulin reduction assay in presence of thioredoxin reductase; conditions: TDE = time-dependent effect
Outline: (§3)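 Human recombinant His-tagged Trx purified by Ni affinity and gel filtration, then dialyzed free of DTT. Trx was prereduced with TrxR and NADPH for 20 min, then preincubated with compound (2.5−20 μM) for 0−90 min at 37 °C. Reaction ran 30 min at 37 °C in Tris-HCl/EDTA pH 7.6. DTNB stop, A412. Triplicates, SD.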

EMT6 [11] = assay: Antitumor activity against mouse EMT6 cells allografted in BALB/c mouse assessed as reduction in tumor growth at 80 mg/kg, ip qd for 7 days; format: functional, organism-based; set-up: dose 80 mg/kg
Outline: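 BALB/c mice (8−12 wk) inoculated s.c. with 3.5 × 10^5 EMT6 cells into the depilated right thigh. Controls received DMSO ip. Tumor volume measured by calipers as (longer diameter) × (shorter diameter)²/2. Survival also recorded.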

[12] = Chemical stability of the compound in 0.01 M PBS buffer at pH 7.4 after 4 days by RP-HPLC analysis; format: physicochemical; conditions: pH 7.4, 96 h
Outline: (§4)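 Stock in DMSO (5 mg/mL) diluted about 100-fold into 0.01 M PBS pH 7.4 prewarmed to 37 °C, then held at 37 °C for up to 7 days. At each time point, 100 μL aliquots were mixed with 200 μL ethanol, chilled at 4 °C for 15 min, centrifuged and stored at −20 °C. Samples were quantified by RP-HPLC (C18, acetonitrile/water, 230 nm) against standard curves of at least five dilutions. Triplicates, n = 3.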

Raji [13] = assay: Cytotoxicity against human Raji cells after 72 hrs by MTT assay; format: functional; conditions: read-out: LD50 (the source's name); outline: as §1
Ramos = assay: Cytotoxicity against human Ramos cells after 72 hrs by MTT assay; format: functional; conditions: read-out: LD50 (the source's name); outline: as §1
[14] = target: T1, Thioredoxin (Homo sapiens); assay: Inhibition of thioredoxin in human HeLa cells cotransfected with p-AP1-luc assessed as inhibition of ionomycin-induced AP-1 promoter activity after 6 hrs by luciferase reporter assay; format: cell-based
Outline: (§5)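 HeLa cells nucleofected with 2 μg NF-κB- or AP-1-luciferase plasmid plus CMV-Renilla, then cultured 48 h. NF-κB: TNF (10 ng/mL) + IFN-γ (100 U) together with compound for 6 h. AP-1: 4 h in medium without FBS or antibiotics, then ionomycin (1 μM) together with compound for 6 h. Dual-luciferase read-out, firefly normalized to Renilla. Triplicates, n ≥ 3, Student's t test.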

[15] = Chemical stability of the compound in 0.01 M PBS buffer at pH 7.4 after 7 days by RP-HPLC analysis; format: physicochemical; conditions: pH 7.4, 168 h; outline: as §4
T-24 = assay: Cytotoxicity against human T24 cells after 72 hrs by crystal violet staining; format: functional; conditions: T-24, 72 h, read-out: LD50 (the source's name)
[16] = target: Thioredoxin reductase (Homo sapiens) (UniProt Q16881+Q9NNW7+Q86VQ6); conditions: 2.5 to 20 uM
[17] = target: T1, Thioredoxin (Homo sapiens); assay: Inhibition of thioredoxin in human HeLa cells cotransfected with p-NFkB-luc assessed as inhibition of TNF/IFN-gamma-induced activation of NF-kB after 6 hrs by luciferase reporter assay; format: cell-based; outline: as §5
EMT6 [18] = assay: Antitumor activity against mouse EMT6 cells allografted in BALB/c mouse assessed as prolongation of host survival time at 80 mg/kg, ip qd for 7 days; format: functional, organism-based; set-up: dose 80 mg/kg; outline: as §2
[19] = target: T1, Thioredoxin (Homo sapiens); assay: Inhibition of human recombinant Trx-1 expressed in Escherichia coli after 30 to 90 mins preincubation by insulin reduction assay in presence of thioredoxin reductase; outline: as §3
[20] = Cytotoxicity against mouse MEF cells; format: cell-based; conditions: read-out: LD50 (the source's name)
Outline: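 Fibroblasts came from BALB/c embryos at E13.5 by 0.2% trypsin digestion at 37 °C for 10 min and were cultured in DMEM. Viability is % of solvent controls with DMSO ≤1%; n ≥ 3.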

[21] = Cytotoxicity against mouse B78 cells after 72 hrs by crystal violet staining; format: functional; conditions: B78, 72 h, read-out: LD50 (the source's name)
[22] = Chemical stability of the compound in 0.01 M PBS buffer at pH 7.4 after 5 hrs by RP-HPLC analysis; format: physicochemical; conditions: read-out: Stability; outline: as §4
[23] = Cytotoxicity against mouse bone marrow cells after 72 hrs by XTT assay; format: cell-based, Bone marrow cell; conditions: read-out: LD50
Outline: (§6)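 hPBMC were isolated from healthy donors on Histopaque 1077 and kept in RPMI. Bone marrow came from female BALB/c mice and was cultured in Iscove's medium with 10% FBS and 100 U IL-3. After compound exposure, cells got XTT at 0.3 mg/mL for 4 h, read at A490 against 690 nm. Viability is % of DMSO controls; n ≥ 3.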

[24] = Cytotoxicity against human PBMC cells after 72 hrs by XTT assay; format: cell-based; conditions: read-out: LD50; outline: as §6
[25] = Solubility of the compound in biological media; format: ADME
Raji [26] = assay: Induction of Trx protein expression in human Raji cells at 10 to 20 uM after 4 to 8 hrs by Western blot analysis; format: functional, cell-based
Outline: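 Raji cells exposed to compound for 4 and 8 h, washed and lysed in 0.1% NP40 with protease inhibitors. Equal protein (BCA) run on 15% SDS-PAGE and blotted to nitrocellulose, blocked in TBST with 5% BSA. Probed overnight with rabbit anti-thioredoxin and mouse anti-tubulin, then HRP secondaries for 45 min. ECL luminol/coumaric acid detection.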

Q: For CC(C)C[C@@H](C(=O)NCC(=O)OCc1ccccc1)N(Cc1ccccc1)C(=O)C(CBr)CBr, which IC50 [1] is on record?
A: Its IC50 is > 50 µM.

Q: Which results are given for C=C(CBr)C(=O)OC [METHYL BROMOMETHYL ACRYLATE]?
A: CC50 (EMT6 [2]): > 50 µM; IC50 [1]: 0.44 µM; CC50 [3]: > 50 µM

Q: With C=C(COS(=O)(=O)c1ccc(C)cc1)C(=O)N(Cc1ccccc1)[C@@H](CC(C)C)C(=O)NCC(=O)OCc1ccccc1 as the molecule, how does the CC50 (EMT6 [2]) read?
A: Its CC50 is > 50 µM.

Q: What about the IC50 [1] of the same molecule?
A: The IC50 was 22.3 µM.

Q: What about the CC50 [3] of the same molecule?
A: The CC50 was > 50 µM.

Q: For C=C(COC(=O)c1c(C(F)(F)F)cccc1C(F)(F)F)C(=O)N[C@@H](CC(C)C)C(=O)NCC(=O)OCC, which inhibition (Raji [4]) is on record?
A: Its inhibition is “Active”.

Q: And the CC50 (K562)?
A: Its CC50 is 4 µM.

Q: What about the Activity (Mus musculus [5]) of the same molecule?
A: Its Activity is “Non-toxic”.

Q: What about the Activity [6] of the same molecule?
A: The Activity was “Active”.

Q: And the CC50 (CT26)?
A: The CC50 was 3.3 µM.

Q: And the Activity (Mus musculus [7])?
A: The Activity was “Non-toxic”.

Q: What about the inhibition [8] of the same molecule?
A: Its inhibition is “Active”.

Q: What about the Activity (Raji [9]) of the same molecule?
A: The Activity was “Active”.

Q: What about the inhibition [10] of the same molecule?
A: The inhibition was “tde”.

Q: And the “growth inhibition (GI)” value (EMT6 [11])?
A: Its value is “Active”.

Q: What about the Stability [12] of the same molecule?
A: Its Stability is “Stable”.

Q: What about the CC50 (Raji [13]) of the same molecule?
A: Its CC50 is 3.7 µM.

Q: What about the CC50 (Ramos) of the same molecule?
A: Its CC50 is 3.7 µM.

Q: And the inhibition [14]?
A: The inhibition was “Active”.

Q: What about the Stability [15] of the same molecule?
A: Its Stability is “Unstable”.

Q: And the CC50 (T-24)?
A: Its CC50 is 5.6 µM.

Q: What about the inhibition [16] of the same molecule?
A: The inhibition was “tde”.

Q: What about the inhibition [17] of the same molecule?
A: The inhibition was “Active”.

Q: And the CC50 (EMT6 [2])?
A: The CC50 was 5.2 µM.

Q: What about the Survival (EMT6 [18]) of the same molecule?
A: Its Survival is “Active”.

Q: And the inhibition [19]?
A: Its inhibition is “Dose-dependent effect”.

Q: And the CC50 [20]?
A: Its CC50 is 2.9 µM.

Q: And the CC50 [21]?
A: Its CC50 is 4.3 µM.

Q: What about the IC50 [1] of the same molecule?
A: Its IC50 is 3.3 µM.

Q: What about the CC50 [3] of the same molecule?
A: The CC50 was 3.8 µM.

Q: What about the remaining at 5 h [22] of the same molecule?
A: The remaining at 5 h was 20%.

Q: And the CC50 at 72 h [23]?
A: The CC50 at 72 h was > 12.5 µM.

Q: What about the CC50 at 72 h [24] of the same molecule?
A: Its CC50 at 72 h is > 25 µM.

Q: What about the solubility [25] of the same molecule?
A: The solubility was “soluble”.

Q: What about the Activity (Raji [26]) of the same molecule?
A: Its Activity is “Active”.
